Laboratory results: ChEMBL document CHEMBL4052757, “Bistacrines as potential antitrypanosomal agents” (Bioorg Med Chem, 2017)
Active and inactive are the calls of the source. No cut-off for these calls is given here.

Assays:
[1] = test system: Trypanosoma brucei brucei; experiment: Antitrypanosomal activity against Trypanosoma brucei brucei TC221 after 72 hrs by alamar blue assay; format: functional; conditions: TC221, 72 h
Outline: (§1)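 T. b. brucei TC221 bloodstream-form proliferation measured by alamarBlue (resazurin reduced to resorufin by living cells); 48 h and 72 h read-outs. IC50 derived per Räz et al. method; each compound tested in duplicate, mean of two values.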

[2] = test system: Trypanosoma brucei brucei; experiment: Antitrypanosomal activity against Trypanosoma brucei brucei TC221 after 48 hrs by alamar blue assay; format: functional; conditions: TC221, 48 h; outline: as §1
[3] = Selectivity index, ratio of IC50 for mouse J774.1 cells to IC50 for Trypanosoma brucei brucei TC221 measured after 48 hrs; format: toxicity; conditions: J774.1 cells (versus Trypanosoma brucei brucei TC221), read-out: Ratio IC50
Outline: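 Selectivity index computed as IC50 (J774.1 macrophages, alamarBlue) divided by IC50 (T. b. brucei TC221, alamarBlue); duplicate determinations, means used.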

[4] = Aqueous solubility of the compound; format: physicochemical; conditions: buffer
[5] = Stability of the compound; format: physicochemical
[6] = Inhibition of trypanothione reductase
Leishmania infantum = experiment: Antileishmanial activity against Leishmania infantum; format: functional
J774.1 = experiment: Cytotoxicity against mouse J774.1 cells after 24 hrs by alamar blue assay; format: cell-based; conditions: J774.1, 24 h
[7] = biological target: Trypanothione reductase (Trypanosoma cruzi) (UniProt P28593); experiment: Inhibition of Trypanosoma cruzi trypanothione reductase at 5 uM using 40 uM trypanothione disulfide as substrate by spectrophotometric method relative to control
Chain of Trypanothione reductase (Trypanosoma cruzi) (P28593 whole entry, looked up): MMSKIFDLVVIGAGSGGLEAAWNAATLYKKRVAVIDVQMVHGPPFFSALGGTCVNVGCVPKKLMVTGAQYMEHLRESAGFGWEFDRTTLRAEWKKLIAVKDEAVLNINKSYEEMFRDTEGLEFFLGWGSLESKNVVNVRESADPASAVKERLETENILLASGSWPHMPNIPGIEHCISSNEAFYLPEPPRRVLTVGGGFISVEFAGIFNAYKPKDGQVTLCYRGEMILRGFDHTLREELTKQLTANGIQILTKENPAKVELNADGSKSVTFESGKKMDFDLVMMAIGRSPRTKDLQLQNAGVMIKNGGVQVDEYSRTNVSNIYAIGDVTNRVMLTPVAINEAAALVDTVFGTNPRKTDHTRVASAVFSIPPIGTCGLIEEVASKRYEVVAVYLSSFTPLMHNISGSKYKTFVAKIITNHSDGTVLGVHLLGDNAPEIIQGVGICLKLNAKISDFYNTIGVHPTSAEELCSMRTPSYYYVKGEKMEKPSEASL
Outline: (§2)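 TcTryR (about 2 nM) in 40 mM HEPES, 1 mM EDTA, pH 7.5, 100 µM NADPH; inhibitor at fixed 2 or 5 µM (screening range 1–5 µM) from DMSO stock; TS2 fixed at 40 or 100 µM; absorbance decrease monitored; percent inhibition versus DMSO control.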

[8] = biological target: Trypanothione reductase (Trypanosoma cruzi) (UniProt P28593); experiment: Inhibition of Trypanosoma cruzi trypanothione reductase at 2 uM using 100 uM trypanothione disulfide as substrate by spectrophotometric method relative to control; outline: as §2
[9] = biological target: Rhodesain (Trypanosoma brucei rhodesiense) (UniProt Q95PM0); experiment: Inhibition of Trypanosoma brucei rhodesiense rhodesain at 20 uM using Cbz-Phe-Arg-AMC as substrate measured for 5 mins by spectrofluorometric analysis relative to control
Chain of Rhodesain (Trypanosoma brucei rhodesiense) (Q95PM0 1-450): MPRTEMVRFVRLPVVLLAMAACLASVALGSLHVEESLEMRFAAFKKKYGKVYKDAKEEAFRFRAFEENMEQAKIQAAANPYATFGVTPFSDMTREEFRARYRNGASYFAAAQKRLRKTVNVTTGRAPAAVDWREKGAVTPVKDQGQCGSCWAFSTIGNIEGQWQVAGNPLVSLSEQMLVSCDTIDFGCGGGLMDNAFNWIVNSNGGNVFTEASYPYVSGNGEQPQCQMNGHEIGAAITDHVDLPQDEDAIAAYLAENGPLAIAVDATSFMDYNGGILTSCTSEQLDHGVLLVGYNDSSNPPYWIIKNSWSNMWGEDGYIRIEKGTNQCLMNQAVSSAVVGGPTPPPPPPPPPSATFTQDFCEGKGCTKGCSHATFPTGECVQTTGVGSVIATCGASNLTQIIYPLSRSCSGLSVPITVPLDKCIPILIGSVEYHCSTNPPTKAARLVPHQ
Outline: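 Rhodesain in 50 mM sodium acetate pH 5.5 with 5 mM DTT, 5 mM EDTA, 200 mM NaCl; inhibitor 20 µM, substrate Cbz-Phe-Arg-AMC; AMC fluorescence (ex 380/em 460 nm) followed 5 min; activity from slopes of fluorescence vs time versus DMSO control; run in duplicate.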

[10] = biological target: Trypanothione reductase (Trypanosoma cruzi) (UniProt P28593); experiment: Inhibition of Trypanosoma cruzi trypanothione reductase at 2 uM using 40 uM trypanothione disulfide as substrate by spectrophotometric method relative to control; outline: as §2
[11] = biological target: Trypanothione reductase (Trypanosoma cruzi) (UniProt P28593); experiment: Inhibition of Trypanosoma cruzi trypanothione reductase at 5 uM using 100 uM trypanothione disulfide as substrate by spectrophotometric method relative to control; outline: as §2
[12] = biological target: Rhodesain (Trypanosoma brucei rhodesiense) (UniProt Q95PM0); experiment: Inhibition of Trypanosoma brucei rhodesiense rhodesain using Cbz-Phe-Arg-AMC as substrate by spectrofluorometric analysis
Rhodesain = Rhodesain (Trypanosoma brucei rhodesiense, UniProt Q95PM0); experiment: Inhibition of Trypanosoma brucei rhodesiense rhodesain using Cbz-Phe-Arg-AMC as substrate measured for 10 mins by spectrofluorometric analysis
Chain of Rhodesain (Q95PM0 whole entry): as the sequence (Q95PM0 1-450) above

[13] = Ratio of IC50 for Trypanosoma brucei rhodesiense rhodesain to IC50 for Trypanosoma brucei brucei TC221

Structure (SMILES)	IC50 [1] [µM]	IC50 [2] [µM]	selectivity ratio at 48 h [3]	inhibition [6]	Activity (Leishmania infantum)	IC50 (J774.1) [µM]	other results
Nc1c2c(nc3ccc(Cl)cc13)CCCC2	16.5	12	3.6	–	–	–	–
O=C1CCCc2nc3ccccc3c(NCCCCCCCCCNc3c4c(nc5ccccc35)CCCC4=O)c21	–	–	–	–	–	–	solubility [4]: Insoluble
C1=Cc2c(nc3ccccc3c2NCCCCCCCCCNc2c3c(nc4ccccc24)CCC=C3)CC1	0.25	0.09	16.7	Active	Active	1.6	Stability [5]: Stable
Nc1c2c(nc3ccccc13)CCCC2=O	18	14.6	> 6.8	–	–	> 100	–
c1ccc2c(NCCCCCCNc3c4c(nc5ccccc35)CCCC4)c3c(nc2c1)CCCC3	0.33	0.26	–	–	Active	3	inhibition [7]: 56.6 to 57.5%; inhibition [8]: 15.1%; inhibition [9]: 25%; inhibition [10]: 27.5 to 29.2%; inhibition [11]: 45.2 to 47.9%
CCCC1CCc2nc3ccccc3c(N)c2C1 (stereo not drawn)	3.5	2.6	16.5	–	–	–	–
CCCC1CCc2nc3cc(Cl)ccc3c(N)c2C1 (stereo not drawn)	3.4	2.6	3.2	–	–	8.4	–
CCC1CCc2nc3cc(Cl)ccc3c(N)c2C1 (stereo not drawn)	3.5	2.8	8.7	–	–	24.4	–
COc1ccc2nc3c(c(NCCCCCCCCCNc4c5c(nc6ccc(OC)cc46)CCCC5)c2c1)CCCC3	0.14	0.12	10.6	Active	Active	–	inhibition [12]: Dose-dependent effect; inhibition [9]: 82%; IC50 (Rhodesain): 18.1 µM
Nc1c2c(nc3ccc([N+](=O)[O-])cc13)CCCC2	15.1	8.6	5.2	–	–	–	–
c1ccc2c(NCCCCCCCCCCNc3c4c(nc5ccccc35)CCCC4)c3c(nc2c1)CCCC3	0.15	0.12	15	Active	Active	–	–
CC1(C)CCc2c(nc3cc(Cl)ccc3c2NCCCCCCNc2c3c(nc4cc(Cl)ccc24)CC(C)(C)CC3)C1	0.72	0.64	2.7	Active	Active	1.7	inhibition [12]: Dose-dependent effect; inhibition [9]: 64%; IC50 (Rhodesain): 26.6 µM
CC1CCc2nc3ccccc3c(NCCCCCCCCCNc3c4c(nc5ccccc35)CCC(C)C4)c2C1 (stereo not drawn)	0.21	0.16	11.3	Active	Active	1.8	inhibition [12]: Dose-dependent effect; inhibition [9]: 68%; IC50 (Rhodesain): 26.6 µM
CCOC1CCc2nc3cc(Cl)ccc3c(NCCCCCCCCCNc3c4c(nc5cc(Cl)ccc35)CCC(OCC)C4)c2C1 (stereo not drawn)	0.71	0.63	2.8	Active	Active	1.7	inhibition [12]: Dose-dependent effect; inhibition [9]: 89%; IC50 (Rhodesain): 13.3 µM
CCCCOC1CCc2nc3cc(Cl)ccc3c(NCCCCCCCCCNc3c4c(nc5cc(Cl)ccc35)CCC(OCCCC)C4)c2C1 (stereo not drawn)	0.42	0.43	20	Active	Active	8.6	inhibition [9]: 26%
CC1CCc2c(nc3ccc([N+](=O)[O-])cc3c2N)C1 (stereo not drawn)	3.7	6.1	7.1	–	–	43.3	–
CCC1CCc2nc3ccc(Cl)cc3c(N)c2C1 (stereo not drawn)	3.7	2.7	3.1	–	–	8.3	–
CC1CCc2nc3ccccc3c(N)c2C1 (stereo not drawn)	18.1	15.8	2.8	–	–	44.9	–
C1=Cc2c(nc3ccccc3c2NCCCCCCCCCCNc2c3c(nc4ccccc24)CCC=C3)CC1	0.88	0.29	33.4	Active	Active	9.7	Stability [5]: Stable

Structure (SMILES)	IC50 [1] [µM]	IC50 [2] [µM]	selectivity ratio at 48 h [3]	inhibition [6]	Activity (Leishmania infantum)	IC50 (J774.1) [µM]	other results
N=C(N)c1ccc(OCCCCCOc2ccc(C(=N)N)cc2)cc1 [PENTAMIDINE]	–	0.0053	7280	–	–	38.6	–
C1=Cc2c(nc3ccccc3c2NCCCCCCCCNc2c3c(nc4ccccc24)CCC=C3)CC1	0.25	0.08	21.3	Active	Active	1.7	Stability [5]: Stable
CC1CCc2nc3cc(Cl)ccc3c(N)c2C1 (stereo not drawn)	13.4	6	6.9	–	–	41.2	–
c1ccc2c(NCCCCCNc3c4c(nc5ccccc35)CCCC4)c3c(nc2c1)CCCC3	6.4	5.2	–	–	Active	–	inhibition [9]: 9%
CC1CCc2nc3ccc(Cl)cc3c(N)c2C1 (stereo not drawn)	10.3	3.9	11.2	–	–	43.8	–
CC1CCc2nc3ccc([N+](=O)[O-])cc3c(N)c2C1 (stereo not drawn)	4.8	3.2	14.5	–	–	46.4	–
O=C1CCCc2nc3ccccc3c(NCCCCCCCNc3c4c(nc5ccccc35)CCCC4=O)c21	–	–	–	–	–	–	solubility [4]: Insoluble
O=C1CCCc2nc3ccccc3c(NCCCCCCCCNc3c4c(nc5ccccc35)CCCC4=O)c21	–	–	–	–	–	–	solubility [4]: Insoluble
Nc1c2c(nc3ccccc13)CCCC2 [TACRINE]	18.4	14.6	> 6.8	–	–	–	–
Clc1ccc2c(NCCCCCCNc3c4c(nc5cc(Cl)ccc35)CCCC4)c3c(nc2c1)CCCC3	0.71	0.64	4.4	Active	Active	2.8	inhibition [12]: Dose-dependent effect; Ratio IC50 [13]: 10; inhibition [9]: 61%; IC50 (Rhodesain): 7.4 µM
CC1CCc2c(nc3ccccc3c2N)C1 (stereo not drawn)	17.6	14.5	3.1	–	–	45	–
CCC1CCc2nc3ccccc3c(N)c2C1 (stereo not drawn)	17.2	12.3	3.5	–	–	43.6	–
O=C1CCCc2nc3ccccc3c(NCCCCCCCCCCNc3c4c(nc5ccccc35)CCCC4=O)c21	–	–	–	–	–	–	solubility [4]: Insoluble
Nc1c2c(nc3cc(Cl)ccc13)CCCC2	17.1	12.6	3.3	–	–	41	–
CCCC1CCc2nc3ccc(Cl)cc3c(N)c2C1 (stereo not drawn)	3.4	2.7	3.1	–	–	–	–
CC1CCc2c(nc3ccc([N+](=O)[O-])cc3c2NCCCCCCNc2c3c(nc4ccc([N+](=O)[O-])cc24)CC(C)CC3)C1 (stereo not drawn)	0.68	0.62	38.5	Active	Active	–	inhibition [12]: Dose-dependent effect; Ratio IC50 [13]: 10; inhibition [9]: 82%; IC50 (Rhodesain): 5.8 µM
O=C1CCCc2nc3ccccc3c(NCCCCCCNc3c4c(nc5ccccc35)CCCC4=O)c21	–	–	–	–	–	–	solubility [4]: Insoluble
C1=Cc2c(nc3ccccc3c2NCCCCCCNc2c3c(nc4ccccc24)CCC=C3)CC1	0.7	0.51	3.5	Active	Active	1.8	Stability [5]: Stable
